# Experimental data pooled from the literature.
# Compare with care: the assays were run in different laboratories.
# Observed: enzyme activity
# Action: inhibitor
# BRAF V600E: Serine/threonine-protein kinase B-raf (BRAF, Homo sapiens, UniProt P15056, V600E)
# BRAF: Serine/threonine-protein kinase B-raf (BRAF, Homo sapiens, UniProt P15056)
SMILES,target,test,conditions,inhibition [%]
COc1cc(-c2cc(-c3ccc(N4CCNCC4)cc3)cnc2N)cc(OC)c1OC,BRAF V600E,,1 µM,18
Cc1ccc(N=Nc2sc(NN=C(CS(=O)(=O)c3ccccc3)c3ccc(C)cc3)nc2C)cc1,BRAF V600E,ATP luminescence,10 nM,29
CS(=O)(=O)Nc1cccc(-c2csc(NC(=O)CSc3nc4nccnc4c(=O)n3CCc3ccccc3)n2)c1,BRAF V600E,,10 µM,2
Cc1ccc(C(CS(=O)(=O)c2ccccc2)=NNC(N)=S)cc1,BRAF V600E,ATP luminescence,10 nM,31
COc1cc2ncnc(Nc3ccc(Oc4ccccc4)c(C)c3C)c2cc1OC,BRAF,,1 µM,11
Cc1ccc(C(CS(=O)(=O)c2ccccc2)=NN=C2N=C(c3ccc(Br)cc3)CS2)cc1,BRAF V600E,ATP luminescence,1 µM,79
COc1cc2nccc(Oc3ccc(NC(=O)c4c5n(n(-c6ccc(F)cc6)c4=O)CCCC5)cc3)c2cc1OC,BRAF,,0.1 µM,18
Cn1cncc1C1=CN(c2ncnc3[nH]cnc23)CCS1,BRAF,radiometric,2 µM,35.1
CN(C)C1CCN(CC#Cc2nn(C3CCCC3)c3nc(NCc4ccccc4)ncc23)C1 (stereo not shown),BRAF,FRET,10 µM,1
O=C(CSc1nc2nccnc2c(=O)n1CCc1ccccc1)Nc1nccs1,BRAF,,10 µM,9
